ChEMBL document CHEMBL4251723, “Antibacterial Dimeric Acylphloroglucinols from Hypericum japonicum” (J Nat Prod, 2018)
Values after ≈ are worked out from the molar mass of the structure shown.

Legend:
Enterococcus faecalis = assay: Antibacterial activity against Enterococcus faecalis ATCC 10541; type: functional
Procedure, shortened: (§1)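 24 h growth-inhibition (MIC) assay. Final test concentration range was 50−3.13 μg/mL or 2.0−0.05 μg/mL depending on compound. Cefotaxime sodium served as positive control. Each experiment was repeated three times.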

Escherichia coli = assay: Antibacterial activity against Escherichia coli ATCC 11775; type: functional; details: DSM 30083 = JCM 1649 = ATCC 11775; procedure, shortened: as §1
Staphylococcus aureus = assay: Antibacterial activity against Staphylococcus aureus […]; type: functional; procedure, shortened: as §1
Salmonella typhimurium = assay: Antibacterial activity against Salmonella typhimurium ATCC 6539; type: functional, Salmonella enterica subsp. enterica serovar Typhimurium; details: Salmonella enterica; procedure, shortened: as §1
[1] = biological target: T1, Pancreatic triacylglycerol lipase (Sus scrofa, UniProt P00591); assay: Inhibition of porcine pancreatic lipase using p-NPB as substrate pretreated for 15 mins followed by substrate addition measured after 15 mins by spectrophometric method
T1 sequence (P00591 whole entry): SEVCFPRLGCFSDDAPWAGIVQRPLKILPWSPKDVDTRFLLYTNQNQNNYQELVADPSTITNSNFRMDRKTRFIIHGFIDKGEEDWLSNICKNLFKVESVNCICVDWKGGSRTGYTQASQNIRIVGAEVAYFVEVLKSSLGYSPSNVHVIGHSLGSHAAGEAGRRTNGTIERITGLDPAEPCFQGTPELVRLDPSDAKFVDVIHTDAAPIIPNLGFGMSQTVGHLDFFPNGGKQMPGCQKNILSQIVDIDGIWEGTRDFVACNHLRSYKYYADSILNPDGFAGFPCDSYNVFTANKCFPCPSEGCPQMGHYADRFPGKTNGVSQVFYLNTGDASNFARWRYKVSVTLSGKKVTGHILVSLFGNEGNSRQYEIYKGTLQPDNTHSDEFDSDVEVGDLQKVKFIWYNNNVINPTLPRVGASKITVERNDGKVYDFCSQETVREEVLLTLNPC

Row | Structure (SMILES) | MIC (Enterococcus faecalis) | MIC (Escherichia coli) | MIC (Staphylococcus aureus) | MIC (Salmonella typhimurium) | IC50 [1]
1 | CC(C)=CCOc1cc(O)c(CC2=C(O)C(C)(C)C(O)=C(C(=O)C(C)C)C2=O)c(O)c1C(=O)c1ccccc1 | 1.9 µM (≈ 1.02 µg/mL) | 1.9 µM (≈ 1.02 µg/mL) | 1.9 µM (≈ 1.02 µg/mL) | 0.9 µM (≈ 0.481 µg/mL) | –
2 | CCC(C)C(=O)C1=C(O)C(C)(C)C(O)=C(Cc2c(O)cc(OCC=C(C)C)c(C(=O)c3ccccc3)c2O)C1=O (centres undefined) | 1.8 µM (≈ 0.988 µg/mL) | 1.8 µM (≈ 0.988 µg/mL) | 1.8 µM (≈ 0.988 µg/mL) | 0.9 µM (≈ 0.494 µg/mL) | –
3 | CC(C)=CCC[C@]1(C)Oc2c(c(O)c(CC3=C(O)C(C)(C)C(O)=C(C(=O)C(C)C)C3=O)c(O)c2C(=O)C(C)C)C[C@H]1O | 10.7 µM (≈ 6.26 µg/mL) | 21.4 µM (≈ 12.5 µg/mL) | 85.6 µM (≈ 50.1 µg/mL) | 5.4 µM (≈ 3.16 µg/mL) | –

Continued by falling MIC (Enterococcus faecalis), values first:

Row | MIC (Enterococcus faecalis) | MIC (Escherichia coli) | MIC (Staphylococcus aureus) | MIC (Salmonella typhimurium) | IC50 [1] | Structure (SMILES)
4 | 1.8 µM (≈ 1.02 µg/mL) | 0.9 µM (≈ 0.512 µg/mL) | 1.8 µM (≈ 1.02 µg/mL) | 1.8 µM (≈ 1.02 µg/mL) | – | CC(C)=CCC/C(C)=C/Cc1c(O)c(CC2=C(O)C(C)(C)C(O)=C(C(=O)C(C)C)C2=O)c(O)c(C(=O)C(C)C)c1O
5 | 1.7 µM (≈ 0.991 µg/mL) | 0.9 µM (≈ 0.524 µg/mL) | 3.4 µM (≈ 1.98 µg/mL) | 1.7 µM (≈ 0.991 µg/mL) | 8.3 µM | CCC(C)C(=O)C1=C(O)C(C)(C)C(O)=C(Cc2c(O)c(C/C=C(\C)CCC=C(C)C)c(O)c(C(=O)C(C)C)c2O)C1=O (centres undefined)
6 | 0.9 µM (≈ 0.526 µg/mL) | 0.9 µM (≈ 0.526 µg/mL) | 1.7 µM (≈ 0.994 µg/mL) | 0.9 µM (≈ 0.526 µg/mL) | – | C=C(CCC=C(C)C)C(O)Cc1c(O)c(CC2=C(O)C(C)(C)C(O)=C(C(=O)C(C)C)C2=O)c(O)c(C(=O)C(C)C)c1O (centres undefined)
7 | 0.8 µM (≈ 0.479 µg/mL) | 0.8 µM (≈ 0.479 µg/mL) | 3.3 µM (≈ 1.98 µg/mL) | 0.8 µM (≈ 0.479 µg/mL) | 14.5 µM | C=C(CCC=C(C)C)C(O)Cc1c(O)c(CC2=C(O)C(C)(C)C(O)=C(C(=O)C(C)CC)C2=O)c(O)c(C(=O)C(C)C)c1O (centres undefined)
8 | 0.4 µM | 0.4 µM | 3.3 µM | 3.3 µM | – | CO/N=C(\C(=O)N[C@@H]1C(=O)N2C(C(=O)O)=C(COC(C)=O)CS[C@H]12)c1csc(N)n1 [CEFOTAXIME SODIUM]
